According to ChEMBL document CHEMBL4689842, “EUbOPEN Chemogenomics Library wave 1” (2021):

Legend:
[1] = test system: HEK-293T; test: Multiplex assay against HEK293T; format: toxicity, cell-based; conditions: human;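 on Population Tubulin-Different-Phenotype (%): share of the cells with healthy nuclei that show this phenotype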
Summary of the method: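 Live cells were stained at seeding with Hoechst33342, BioTracker Green Microtubule Cytoskeleton Dye, MitoTracker Red and Annexin V Alexa Fluor 680, then imaged on a CQ1 microscope at 37°C and 5% CO2 after compound addition. CellPathfinder machine-learning gating split cells into Hoechst high-intensity objects or normal cells. Normal cells were split into healthy, pyknosed or fragmented nuclei, and pyknosed cells into mitotic or apoptotic. Tubulin, mitochondrial-mass and membrane-permeability phenotypes are per cents of healthy-nucleus cells.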

[2] = test system: Fibroblast; test: Incucyte cell viability with human fibroblast; format: toxicity, cell-based; conditions: 10 µM, compound concentration 10 uM; further: filed as whole numbers so only -1 and 0 and 1 occur
[3] = 12 h, 1 µM, compound concentration 1 uM, replicate 1
[4] = 12 h, 1 µM, compound concentration 1 uM, replicate 2
[5] = 12 h, 10 µM, compound concentration 10 uM, replicate 1
[6] = 12 h, 10 µM, compound concentration 10 uM, replicate 2
[7] = 24 h, 1 µM, compound concentration 1 uM, replicate 1
[8] = 24 h, 1 µM, compound concentration 1 uM, replicate 2
[9] = 24 h, 10 µM, compound concentration 10 uM, replicate 1
[10] = 24 h, 10 µM, compound concentration 10 uM, replicate 2
[11] = 48 h, 1 µM, compound concentration 1 uM, replicate 1
[12] = 48 h, 1 µM, compound concentration 1 uM, replicate 2
[13] = 48 h, 10 µM, compound concentration 10 uM, replicate 1
[14] = 48 h, 10 µM, compound concentration 10 uM, replicate 2

## Nc1nc2c(c(N3CCNCC3)n1)CCC1=C2[C@@H]2CCCC[C@@H]2O1
[1]; [3]
  Population Apoptotic (%): 34%
  Population Fragmented Nuclei (%): 7%
  Population Hoechst High Intensity Objects (%): 10%
  Population Membrane Permeable-Phenotype (%): 3%
  Population Mitochondria Different-Phenotype (%): 82%
  Population Mitotic Cells (%): 65%
  Population Normal (%): 89%
  Population Pyknosed Nuclei (%): 50%
  Population Tubulin-Different-Phenotype (%): 48%
  Total Cell Count: 236
[1]; [4]
  Population Apoptotic (%): 21%
  Population Fragmented Nuclei (%): 4%
  Population Healthy Nuclei (%): 41%
  Population Hoechst High Intensity Objects (%): 4%
  Population Membrane Permeable-Phenotype (%): 6%
  Population Mitochondria Different-Phenotype (%): 33%
  Population Mitotic Cells (%): 78%
  Population Normal (%): 95%
  Population Pyknosed Nuclei (%): 53%
  Population Tubulin-Different-Phenotype (%): 25%
  Total Cell Count: 217
[1]; [5]
  Population Apoptotic (%): 76%
  Population Fragmented Nuclei (%): 7%
  Population Healthy Nuclei (%): 33%
  Population Hoechst High Intensity Objects (%): 15%
  Population Membrane Permeable-Phenotype (%): 4%
  Population Mitochondria Different-Phenotype (%): 97%
  Population Mitotic Cells (%): 23%
  Population Normal (%): 84%
  Population Pyknosed Nuclei (%): 59%
  Population Tubulin-Different-Phenotype (%): 98%
  Total Cell Count: 238
[1]; [6]
  Population Apoptotic (%): 58%
  Population Fragmented Nuclei (%): 5%
  Population Healthy Nuclei (%): 32%
  Population Hoechst High Intensity Objects (%): 7%
  Population Membrane Permeable-Phenotype (%): 1%
  Population Mitochondria Different-Phenotype (%): 88%
  Population Mitotic Cells (%): 41%
  Population Normal (%): 92%
  Population Pyknosed Nuclei (%): 61%
  Population Tubulin-Different-Phenotype (%): 95%
  Total Cell Count: 200
[1]; [7]
  Population Apoptotic (%): 49%
  Population Fragmented Nuclei (%): 12%
  Population Healthy Nuclei (%): 59%
  Population Hoechst High Intensity Objects (%): 10%
  Population Membrane Permeable-Phenotype (%): 1%
  Population Mitochondria Different-Phenotype (%): 70%
  Population Mitotic Cells (%): 50%
  Population Normal (%): 89%
  Population Pyknosed Nuclei (%): 28%
  Population Tubulin-Different-Phenotype (%): 47%
  Total Cell Count: 298
[1]; [8]
  Population Apoptotic (%): 18%
  Population Fragmented Nuclei (%): 8%
  Population Hoechst High Intensity Objects (%): 3%
  Population Membrane Permeable-Phenotype (%): 2%
  Population Mitochondria Different-Phenotype (%): 29%
  Population Mitotic Cells (%): 81%
  Population Normal (%): 96%
  Population Pyknosed Nuclei (%): 32%
  Population Tubulin-Different-Phenotype (%): 29%
  Total Cell Count: 264
[1]; [9]
  Population Apoptotic (%): 80%
  Population Fragmented Nuclei (%): 8%
  Population Healthy Nuclei (%): 40%
  Population Hoechst High Intensity Objects (%): 27%
  Population Membrane Permeable-Phenotype (%): 0%
  Population Mitotic Cells (%): 19%
  Population Normal (%): 72%
  Population Pyknosed Nuclei (%): 51%
  Population Tubulin-Different-Phenotype (%): 95%
  Total Cell Count: 241
[1]; [10]
  Population Apoptotic (%): 81%
  Population Fragmented Nuclei (%): 3%
  Population Healthy Nuclei (%): 42%
  Population Hoechst High Intensity Objects (%): 16%
  Population Membrane Permeable-Phenotype (%): 2%
  Population Mitochondria Different-Phenotype (%): 100%
  Population Mitotic Cells (%): 18%
  Population Normal (%): 83%
  Population Pyknosed Nuclei (%): 54%
  Population Tubulin-Different-Phenotype (%): 100%
  Total Cell Count: 190
[1]; [11]
  Population Apoptotic (%): 36%
  Population Healthy Nuclei (%): 79%
  Population Hoechst High Intensity Objects (%): 7%
  Population Membrane Permeable-Phenotype (%): 1%
  Population Mitochondria Different-Phenotype (%): 25%
  Population Mitotic Cells (%): 63%
  Population Normal (%): 92%
  Population Pyknosed Nuclei (%): 11%
  Population Tubulin-Different-Phenotype (%): 26%
  Total Cell Count: 532
[1]; [12]
  Population Apoptotic (%): 12%
  Population Fragmented Nuclei (%): 8%
  Population Healthy Nuclei (%): 76%
  Population Hoechst High Intensity Objects (%): 4%
  Population Membrane Permeable-Phenotype (%): 9%
  Population Mitochondria Different-Phenotype (%): 12%
  Population Mitotic Cells (%): 87%
  Population Normal (%): 95%
  Population Pyknosed Nuclei (%): 14%
  Population Tubulin-Different-Phenotype (%): 35%
  Total Cell Count: 420
[1]; [13]
  Population Apoptotic (%): 66%
  Population Fragmented Nuclei (%): 12%
  Population Healthy Nuclei (%): 48%
  Population Hoechst High Intensity Objects (%): 45%
  Population Membrane Permeable-Phenotype (%): 1%
  Population Mitochondria Different-Phenotype (%): 93%
  Population Mitotic Cells (%): 33%
  Population Normal (%): 54%
  Population Pyknosed Nuclei (%): 39%
  Population Tubulin-Different-Phenotype (%): 96%
  Total Cell Count: 288
[1]; [14]
  Population Apoptotic (%): 74%
  Population Fragmented Nuclei (%): 7%
  Population Healthy Nuclei (%): 54%
  Population Hoechst High Intensity Objects (%): 37%
  Population Membrane Permeable-Phenotype (%): 2%
  Population Mitochondria Different-Phenotype (%): 90%
  Population Mitotic Cells (%): 25%
  Population Normal (%): 62%
  Population Pyknosed Nuclei (%): 37%
  Population Tubulin-Different-Phenotype (%): 91%
  Total Cell Count: 217
[2]; 0 h, replicate number 1, timepoint 0 hours
  Growth Rate: 0
[2]; 6 h, replicate number 1, timepoint 6 hours
  Growth Rate: 1
[2]; 6 h, replicate number 2, timepoint 6 hours
  Growth Rate: 0
[2]; 12 h, replicate number 1, timepoint 12 hours
  Growth Rate: 0
[2]; 18 h, replicate number 1, timepoint 18 hours
  Growth Rate: 0
[2]; 24 h, replicate number 1, timepoint 24 hours
  Growth Rate: 0
